Compounds with a hit are over-represented: about 1.9% of the library has one in this group of screens.
PLC-gamma1 inh: PLC-gamma1 (human) inhibition, primary screen; hit rate 0.84% among 370,000; P19174; purified PLC-gamma1, fluorogenic substrate, fluorescence; inhibition, % at 12.2 µM
PLC-beta3 inh: blocks human PLC-beta3 enzyme activity. Q01970. hit rate 0.18% among 370,000. Purified PLC-beta3, fluorogenic substrate, fluorescence. inhibition, % at 12.2 µM; in the data active means inhibition above about 11%
ASAP1 GAP inh: inhibitors of human ASAP1 ArfGAP activity; Q9ULH1; ASAP1-stimulated ARF1 GTP hydrolysis, GDP FP detection; inhibition, % at 16.5 µM; hit rate 0.19% among 360,000; AID 624377; in the data active means inhibition above about 25%
Target sequence (Q9ULH1 325-724 limits assumed): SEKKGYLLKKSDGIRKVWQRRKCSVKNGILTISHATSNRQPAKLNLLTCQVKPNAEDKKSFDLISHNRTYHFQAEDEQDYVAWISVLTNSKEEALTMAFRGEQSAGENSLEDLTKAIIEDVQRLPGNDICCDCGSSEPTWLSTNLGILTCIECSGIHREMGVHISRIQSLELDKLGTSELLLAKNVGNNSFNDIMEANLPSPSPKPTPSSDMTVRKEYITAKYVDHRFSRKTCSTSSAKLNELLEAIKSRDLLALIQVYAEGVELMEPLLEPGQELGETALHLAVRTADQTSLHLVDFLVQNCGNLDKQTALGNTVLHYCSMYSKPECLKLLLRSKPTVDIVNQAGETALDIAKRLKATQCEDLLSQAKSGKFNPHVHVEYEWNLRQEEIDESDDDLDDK
ARFGAP1 inhibitor: rat ARFGAP1 inhibition | Q62848 | Arfgap1-stimulated ARF1 GTP hydrolysis, GDP FP detection | inhibition, % at 16.5 µM | hit rate 0.26% among 360,000;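 active means inhibition above a per-plate limit, mean inhibition of low control wells plus 3 SD, cut at about 25% in these data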
Target sequence (Q62848 1-136 limits assumed): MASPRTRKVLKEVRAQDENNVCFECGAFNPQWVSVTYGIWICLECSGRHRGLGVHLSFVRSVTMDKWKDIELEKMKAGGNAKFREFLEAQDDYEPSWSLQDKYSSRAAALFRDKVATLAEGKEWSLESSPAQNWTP
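system = rat Arfgap1 catalytic domain, aa 1-136 | technique = FP, GDP Alexa 633 tracer displaced from anti-GDP antibody, 620/688 nm | compound = one concentration, 16.5 µM, DMSO 1.26% | medium = HEPES-based buffer, pH 7.5 | timing = compound-enzyme preincubation 20 min, reaction 120 min, detection 60 min, 25 °C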
HGIII-sPLA2 inh: Blocks human group III sPLA2 activity; AID 743126; hit rate 0.56% among 370,000; Q9NZ20; QFRET BODIPY PC-A2 liposome hydrolysis, fluorescence; inhibition, % at 12.2 µM;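 active means inhibition above mean plus 3 SD of compounds lying within the high and low control bounds, cut at about 19% in these data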
PLCgamma1 ctr: counter-screen for PLC-beta3 inhibitors: inhibitors of human PLC-gamma1; shares compounds with PLC-gamma1 inh; purified PLC-gamma1, fluorogenic substrate, fluorescence; inhibition, % at 12.3 µM; hit rate 3.1% among 3,300
PLCb3 confirm: confirmation of human PLC-beta3 inhibitors; shares compounds with PLC-gamma1 inh; purified PLC-beta3, fluorogenic substrate fluorescence; inhibition, % at 12.3 µM; hit rate 1% among 3,300; in the data active means inhibition above about 11%
Of the large screens only hits and unclear results are named; the others gave an inactive call (follow-up assays come after a bar, where shown). Unless noted, no stated cut-off is given here; in the data, active means inhibition above about 9.5%; inactive means the rest.

O=C(N[C@H]1C[C@@H]2O[C@H](CO)CC[C@@H]2O[C@@H]1CCc1ccc(-c2cccnc2)cc1)c1cccc(F)c1	none (no result: ASAP1 GAP inh, ARFGAP1 inhibitor)
Cc1c([N+](=O)[O-])cc(C(=O)N2CCOCC2)cc1[N+](=O)[O-]	none
CC(C)(C)OC(=O)C[C@H]1C/C=C\C[C@@H](CC(=O)N(CCO)Cc2ccccc2)C(=O)N2CCC[C@H]2COC1=O	none
O=C(C[C@H]1C/C=C\CC[C@@H](Cc2ccc(F)cc2)C(=O)O[C@@H](c2ccccc2)CNC1=O)N[C@H](CO)Cc1ccccc1	PLC-gamma1 inh 10.6 | PLCgamma1 ctr inactive | PLCb3 confirm inactive
O=C(O)c1ccc2c(c1Nc1ccccc1)C(=O)c1ccccc1C2=O	PLC-gamma1 inh 10.1 | PLCgamma1 ctr inactive | PLCb3 confirm inactive
Cc1ccc(SCC(=O)OCC(=O)NCc2cccs2)cc1	none
COc1ccc(C(=O)Nc2nnc(SCC(=O)NC3CCCC3)s2)c(OC)c1	none
C=CCN1[C@H](C)COc2cccc(N3CCCC3)c2S1(=O)=O	none (no result: ASAP1 GAP inh, ARFGAP1 inhibitor)
C=CCN(C)CC/C=C1\c2ccccc2CSc2ccccc21	none
Cc1cc(-c2n[nH]c(=S)n2-c2ccccc2)nn1C	none
COC(=O)[C@H]1C[C@@]2(N3CCCCC3)c3ccccc3N(S(=O)(=O)c3ccccc3)[C@H]2N1	none (no result: ASAP1 GAP inh, ARFGAP1 inhibitor)
COc1ccc(S(=O)(=O)N2CCCC2)cc1C(=O)N1CCCCC1	none
O=C(NC1CC1c1ccccc1)N1CCC(c2nc3ccc(Cl)cc3[nH]2)CC1 (stereo not given)	none (no result: ASAP1 GAP inh, ARFGAP1 inhibitor)
O=S(=O)(c1ccccc1)N1N=C(c2cccs2)CC1c1ccc(F)cc1 (stereo not given)	PLC-beta3 inh 12.2 | PLCgamma1 ctr inactive | PLCb3 confirm inactive
O=C(C1CCCN1S(=O)(=O)c1cccc2ccccc12)N1CCN(c2ccccc2)CC1 (stereo not given)	none (no result: ASAP1 GAP inh, ARFGAP1 inhibitor)
CCCCNC(=O)O[C@H]1CC[C@@]23CCCN2C(=O)CCC[C@H]3C1	none (no result: ASAP1 GAP inh, ARFGAP1 inhibitor)
O=S1(=O)C=CCN1Cc1cn(Cc2ccccc2)nn1	none (no result: ASAP1 GAP inh, ARFGAP1 inhibitor)
CCOC(=O)c1c(NC(=O)C2CCCN(S(=O)(=O)c3ccc(C)cc3)C2)sc2c1CCCC2 (stereo not given)	PLC-gamma1 inh 14.8 | PLCgamma1 ctr inactive | PLCb3 confirm inactive
Cc1cc(NC(=O)C2CC(c3ccc(Cl)cc3)=NO2)no1 (stereo not given)	PLC-beta3 inh 12 | PLCgamma1 ctr inactive | PLCb3 confirm inactive
COCc1[nH][nH]c(=O)c1C=Nc1ccc(OC(F)(F)F)cc1	PLC-beta3 inh 11 | PLCgamma1 ctr inactive | PLCb3 confirm inactive
Cc1cc(NC(=O)CSc2nnc(-c3cccs3)n2N)no1	PLC-gamma1 inh 9.9 | PLCgamma1 ctr inactive | PLCb3 confirm inactive
CC(=O)/C(=N\Nc1cccc(Cl)c1)Sc1cccc2cccnc12	none
CN(Cc1nccn1C)C(=O)CCc1nnc(CCC2CCCCC2)o1	none
CCN(CC)CCCNC(=O)c1ccc2c3n(nc2c1)-c1ccc(Cl)cc1CO3	none
COc1ccc(NC(=O)CSc2nnc(-c3ccccc3)n2Cc2ccco2)c(OC)c1	PLC-beta3 inh 11 | PLCgamma1 ctr inactive | PLCb3 confirm inactive
O=C(OC12CCCN(C1)/C(=C/c1ccc(Cl)cc1)C2)c1cccc(F)c1 (stereo not given)	none (no result: ASAP1 GAP inh, ARFGAP1 inhibitor)
C/C(C=NNC(=O)CSc1nnc(-c2ccc(Cl)cc2)n1-c1ccc(C)cc1)=C\c1ccccc1	none (no result: ASAP1 GAP inh, ARFGAP1 inhibitor)
Cc1ncc(C[n+]2csc(CCOC(=O)CC3C4CC5CC(C4)CC3C5)c2C)c(N)n1 (stereo not given)	PLC-gamma1 inh 9.8 | PLCgamma1 ctr inactive | PLCb3 confirm inactive
CCOC(=O)c1cnc2ccc(C)cc2c1NCCN1CCOCC1	PLC-gamma1 inh 11 | PLCgamma1 ctr inactive | PLCb3 confirm inactive
Cc1ccccc1-c1nnn(Cc2ccc(F)cc2Cl)n1	PLC-gamma1 inh 10.7 | PLCgamma1 ctr inactive | PLCb3 confirm inactive
C=CC[C@@H](CC(=O)N[C@H](CO)Cc1ccccc1)C(=O)N[C@@H](COC(=O)[C@@H](CC=C)CC(=O)OC(C)(C)C)Cc1c[nH]c2ccccc12	PLC-gamma1 inh 11.9 | PLCgamma1 ctr inactive | PLCb3 confirm inactive
CCOC(=O)n1c(=O)n(Cc2ccc(Cl)cc2Cl)c2ccccc21	PLC-gamma1 inh 10.4 | PLCgamma1 ctr inactive | PLCb3 confirm inactive
O=c1c2ccccc2[nH]n1[C@@H](Cc1ccccc1)Cn1cc(-c2ccc(-c3ccccc3)cc2)nn1	none (no result: ASAP1 GAP inh, ARFGAP1 inhibitor)
O=C(C1CCC(CNS(=O)(=O)c2cccs2)CC1)N1CCCCC1 (stereo not given)	PLC-beta3 inh 16 | PLCgamma1 ctr inactive | PLCb3 confirm inactive
C/C(CC(=O)Nc1ccc([N+](=O)[O-])cc1)=N\NC(=O)c1ccccc1[N+](=O)[O-]	PLC-gamma1 inh 11 | PLCgamma1 ctr inactive | PLCb3 confirm inactive
COc1ccccc1NC(=O)Nc1ccc2c(c1)OCCO2	PLC-beta3 inh 11.7 | PLCgamma1 ctr inactive | PLCb3 confirm inactive
COC(=O)[C@H]1C[C@@]2(O)CN(S(=O)(=O)c3ccc(C)cc3)C[C@@]2(OC(=O)NC2CCCC2)C[C@H]1C(=O)OC	PLC-gamma1 inh 9.7 | PLCgamma1 ctr inactive | PLCb3 confirm inactive
O=c1c2[nH]c3ccccc3c2ncn1CCN1CCOCC1	PLC-gamma1 inh 9.6 | PLCgamma1 ctr inactive | PLCb3 confirm inactive
Cc1ccc(NC(=S)NNC(=O)c2c(Cl)c(C)nn2C)cc1	none
Cc1ccccc1CN1CCCCC(NC(=O)c2ccc(-c3ccccc3)cc2)C1=O (stereo not given)	PLC-gamma1 inh 11.9 (no result: ASAP1 GAP inh, ARFGAP1 inhibitor) | PLCgamma1 ctr inactive | PLCb3 confirm inactive
Cc1cc(-c2ccccc2)nc2oc3c(c12)NC(=O)CN(c1ccccc1)C3=O	none
CCCCC(=O)Nc1ccc(C(=O)NNC(=O)c2ccco2)cc1	none
COc1ccc(C(=O)N2CCC(O)(c3ccc(F)cc3)CC2)cc1OC	PLC-gamma1 inh 10 | PLCgamma1 ctr inactive | PLCb3 confirm inactive
O=C(NC1CCCCN(Cc2cccc(C(F)(F)F)c2)C1=O)c1ccc(Cl)c(Cl)c1 (stereo not given)	none (no result: ASAP1 GAP inh, ARFGAP1 inhibitor)
O=[N+]([O-])c1ccc(Sc2ncccn2)c([N+](=O)[O-])c1	PLC-gamma1 inh 12 | PLCgamma1 ctr 10 | PLCb3 confirm inactive
CCOc1cccc(CN2CCC(n3nccc3NC(=O)c3ccc4c(c3)OCO4)CC2)c1	PLC-gamma1 inh 10.2 | PLCgamma1 ctr inactive | PLCb3 confirm inactive
O=C(OC12CCCN(C1)/C(=C/c1ccc(Cl)cc1)C2)c1ccc(F)cc1 (stereo not given)	none (no result: ASAP1 GAP inh, ARFGAP1 inhibitor)
O=C(O)c1ccc(OCc2occc2C(=O)O)cc1	PLC-gamma1 inh 13 | PLCgamma1 ctr inactive | PLCb3 confirm inactive
CCOc1ccccc1NC(=O)c1cccc(NC2=NC3CS(=O)(=O)CC3S2)c1 (stereo not given)	PLC-gamma1 inh 13 | PLCgamma1 ctr inactive | PLCb3 confirm inactive
Oc1c(C(Nc2cccc(C(F)(F)F)c2)c2ccncc2)ccc2cccnc12 (stereo not given)	none
CCOC(=O)C1=NOC(C(=O)NCc2ccccc2)(C(=O)c2ccc(OC)cc2)C1 (stereo not given)	none (no result: ASAP1 GAP inh, ARFGAP1 inhibitor)
COC(=O)Cc1nnn2c1[C@@H](C)[C@@H](c1ccccc1Br)OC[C@H](C)C2	none

Assay outcomes deposited in PubChem BioAssay by The Scripps Research Institute Molecular Screening Center.
